Source: ChEMBL document CHEMBL1629705, “PSI-7851, a pronucleotide of beta-D-2'-deoxy-2'-fluoro-2'-C-methyluridine monophosphate, is a potent and pan-genotype inhibitor of hepatitis C virus replication” (Antimicrob Agents Chemother, 2010)
Activity calls are given as the source filed them. The calls are words filed in the database; no cut-off is given here.

How the values were obtained:
[1] = test system: Hepatitis C virus; experiment: Selectivity ratio of EC90 for Hepatitis C virus harboring NS5B polymerase S282T mutant gene to EC90 for Hepatitis C virus harboring wild-type NS5B polymerase; type: functional, Hepacivirus hominis
Outline: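 Clone A genotype 1b (Con1) replicon cells, wild-type or S282T mutant (selected with 2′-C-methyladenosine). 1,500 cells/well, 4 days with serially diluted compound. HCV RNA by real-time RT-PCR; EC90 from dose–response.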

[2] = Cytotoxicity against human HuH7 cells assessed as effect on cellular GAPDH RNA level after 8 days by quantitative real-time PCR; type: cell-based, Huh-7
[3] = test system: Hepatitis C virus; experiment: Antiviral activity against Hepatitis C virus assessed as log reduction in viral RNA at 2 uM after 3 weeks; type: functional, Hepacivirus hominis
Outline: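 ET-lunet replicon cells seeded at 1 × 10^5/well without G418, treated at 0.1, 1 or 2 μM (final DMSO 0.5%). Passaged 1:3–1:4 every 3–4 days for 3 weeks with fresh compound. Then compound withdrawn and cells grown 3 more weeks in 0.25 mg/ml G418. HCV RNA by RT-PCR (ΔΔCt vs rRNA and DMSO controls, log change). Colonies fixed in formaldehyde and stained with crystal violet at 6 weeks.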

[4] = Cytotoxicity against human HepG2 cells; type: cell-based
Outline: (§1)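 Cells treated 8 days with compound serially diluted from 100 μM in DMSO-containing medium, gemcitabine (1 μM) or DMSO control. Viability by MTS-type tetrazolium assay, absorbance at 490 nm with medium-only blanks. Value derived by comparison with DMSO control wells.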

[5] = Cytotoxicity against human CEM cells; type: cell-based; conditions: CEM (CCRF-CEM) cells; outline: as §1
[6] = test system: Hepatitis C virus; experiment: Antiviral activity against Hepatitis C virus harboring NS5B polymerase S96T mutant gene infected in human lunet cells by luciferase-based replicon assay; type: functional, Hepacivirus hominis
Outline: (§2)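 ET-lunet cells with the ET genotype 1b replicon, wild-type or S96T/N142T (ET replicon with these mutations electroporated into Lunet cells, selected in 0.2 mg/ml G418). 3,000 cells/well, 4 days with serially diluted compound. Firefly luciferase luminescence read-out; EC90 from dose–response.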

[7] = test system: Hepatitis C virus; experiment: Antiviral activity against Hepatitis C virus harboring NS5B polymerase S96T/N142T mutant gene infected in human lunet cells by luciferase-based replicon assay; type: functional, Hepacivirus hominis; outline: as §2
[8] = test system: CCRF-CEM; experiment: Cytotoxicity against human CEM cells assessed as effect on ribosome RNA gene level at up to 100 uM after 14 days by quantitative real-time PCR assay; type: cell-based; conditions: 336 h
Outline: (§3)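 HepG2 or CEM cells incubated 14 days with compound up to 100 μM, ddC as control. Medium and compound replenished on days 7 and 11. Mitochondrial COXII gene and nuclear rDNA measured by multiplex quantitative RT-PCR.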

[9] = test system: Hepatitis C virus; experiment: Antiviral activity against Hepatitis C virus Con1 infected in human lunet cells assessed as inhibition of viral RNA replication after 4 days by luciferase reporter gene assay; type: functional, organism-based, Hepacivirus hominis; conditions: 96 h
Outline: (§4)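 Genotype 1b Con1 subgenomic replicon cells (ET-lunet, 3,000 cells/well, firefly luciferase ET replicon; clone A, 1,500 cells/well) incubated 4 days with serially diluted compound. Replication read by luciferase luminescence and/or real-time RT-PCR.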

[10] = test system: Hepatitis C virus; experiment: Antiviral activity against Hepatitis C virus assessed as inhibition of viral rebound at 1 uM after 3 weeks in presence of G418; type: functional, organism-based; conditions: Hepacivirus hominis
Outline: (§5)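 ET-lunet replicon cells, 1 × 10^5/well, no G418, with compound at 0.1, 1 or 2 μM (final DMSO 0.5%). Passaged 1:3 or 1:4 every 3–4 days for 3 weeks with fresh compound, then 3 more weeks with 0.25 mg/ml G418 and no inhibitor. HCV RNA by RT-PCR normalized to rRNA (ΔΔCt vs DMSO) at each passage. Crystal violet colony staining at 6 weeks.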

[11] = test system: Hepatitis C virus; experiment: Antiviral activity against Hepatitis C virus assessed as clearance of HCV from replicon cells at 1 uM; type: functional, organism-based; conditions: Hepacivirus hominis; outline: as §5
[12] = test system: Hepatitis B virus; experiment: Antiviral activity against Hepatitis B virus infected in human HepAD38 cells by quantitative real-time PCR; type: functional, organism-based
[13] = Cytotoxicity against human HepG2 cells assessed as effect on cellular GAPDH RNA level after 8 days by quantitative real-time PCR; type: cell-based
[14] = test system: Influenza A virus; experiment: Antiviral activity against Influenza A virus (A/Brisbane/59/2007 (H1N1)) infected in HFF by neutral red assay; type: functional, organism-based
[15] = test system: Hepatitis C virus; experiment: Antiviral activity against Hepatitis C virus isolate Con1 infected in human HuH-7 cells assessed as inhibition of viral RNA replication after 4 days by luciferase reporter gene assay; type: functional, Hepacivirus hominis; conditions: Con1, Huh-7, 96 h; outline: as §4
[16] = test system: HepG2; experiment: Cytotoxicity against human HepG2 cells assessed as effect on ribosome RNA gene level at up to 100 uM after 14 days by quantitative real-time PCR assay; type: cell-based; conditions: hepg2, 336 h; outline: as §3
[17] = test system: Human immunodeficiency virus; experiment: Antiviral activity against HIV infected in human HeLaP4 cells by beta-galactosidase-based reporter gene assay; type: functional, organism-based; conditions: Human immunodeficiency virus 1, HeLaP4
Outline: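 P4 cells (HeLa expressing CD4/CXCR4 with HIV-1 LTR-driven LacZ), 10,000 cells/well, incubated overnight at 37°C, 5% CO2. Compound added 4 h before infection with HIV NL4-3 (4 ng/well p24-equivalent) plus DEAE-dextran 20 μg/ml. Incubated further 40–42 h. Beta-galactosidase read by luminescence; percent inhibition versus no-drug wells.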

[18] = Cytotoxicity against human CEM cells assessed as inhibition of mitochondrial DNA synthesis; type: cell-based; conditions: CEM (CCRF-CEM) cells; outline: as §3
[19] = Cytotoxicity against HFF; type: cell-based; conditions: human, HFF cells
[20] = test system: West Nile virus; experiment: Antiviral activity against West Nile virus New York by neutral red assay; type: functional, organism-based
[21] = Cytotoxicity against human HeLaP4 cells; type: cell-based
[22] = target: T1, DNA-directed RNA polymerase II subunit RPB1 (Homo sapiens, UniProt P24928); experiment: Inhibition of human RNA polymerase 2
Outline: (§6)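 In vitro transcription by HeLa nuclear extract from CMV immediate-early promoter DNA. Mix: 400 μM ATP, CTP and UTP, 16 μM GTP, [α-32P]GTP, 3 mM MgCl2, in 20 mM HEPES pH 7.9 buffer with KCl, EDTA, DTT and glycerol. Inhibitor up to 1 mM. 30°C for 60 min. RNA purified, run on 6% sequencing gel and quantified by phosphorimager.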

[23] = Inhibition of Hepatitis C virus genotype 3a recombinant NS5B polymerase after 3 hrs by phosphor imaging; parameters: species or system Hepatitis C virus subtype 3a
Outline: (§7)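 C-terminal Δ21-truncated NS5B: 1b Con1 and 2a JFH-1 expressed in E. coli; 3a and 4a cloned from patient serum. Mix: 1 μM each NTP, [α-32P]UTP, 20 ng/μl genotype 1b(−) IRES RNA template, 40 ng/μl enzyme, 1 mM MgCl2, 0.75 mM MnCl2, 2 mM DTT, 50 mM HEPES pH 7.5. Run at 27°C: 30 min (1b, 2a) or 3 h (3a, 4a). EDTA quench, products on membrane read by phosphorimager. Duplicates; IC50 calculated.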

[24] = target: T1, DNA-directed RNA polymerase II subunit RPB1; experiment: Inhibition of human RNA polymerase 2 assessed as synthesis of RNA products at 1 uM; outline: as §6
[25] = test system: Hepatitis C virus; experiment: Inhibition of Hepatitis C virus Con1 recombinant NS5B polymerase after 30 mins by phosphor imaging; parameters: species or system Hepacivirus hominis; conditions: Con1, 0.5 h; outline: as §7
[26] = Inhibition of Hepatitis C virus genotype 4a recombinant NS5B polymerase after 3 hrs by phosphor imaging; parameters: species or system Hepatitis C virus subtype 4a; outline: as §7

In the case of `CC(C)OC(=O)[C@H](C)NP(=O)(OC[C@H]1O[C@@H](n2ccc(=O)[nH]c2=O)[C@](C)(F)[C@@H]1O)Oc1ccccc1` (some centres not stated), the Selectivity ratio [1] is reported as 16.4, the CC50 at 192 h [2] is reported as greater than 100 µM and the FC [3] is reported as greater than 5. For the same compound, the CC90 [4] was 12.8 µM, the CC90 [5] was 28.5 µM and the EC90 [6] was 0.39 µM. The EC90 [7] was 0.39 µM, the Activity [8] was “Non-toxic” and the EC50 [9] was 1.34 µM. The EC90 [9] was 3.81 µM, the inhibition [10] was “Active” and the Activity [11] was “Active”. The EC50 [12] was greater than 100 µM, the CC50 at 192 h [13] was greater than 100 µM and the EC50 [14] was greater than 100 µM. The EC90 [15] was 4.32 µM, the Activity [16] was “Non-toxic” and the EC50 [17] was greater than 100 µM. It also gave a CC90 [18] of less than 3 µM, a CC50 [19] greater than 100 µM and an EC50 [20] greater than 100 µM. For the same compound, the CC50 [21] was greater than 100 µM.

With `C[C@@]1(F)[C@H](O)[C@@H](COP(=O)(O)OP(=O)(O)OP(=O)(O)O)O[C@H]1n1ccc(=O)[nH]c1=O` [GS-461203] the IC50 [22] was greater than 500 µM, the IC50 [23] was 0.7 µM and the inhibition [24] was “Active”. It also gave an IC50 [25] of 1.6 µM and an IC50 [26] of 2.6 µM.
